We go through one compound from ChEMBL document CHEMBL3124926, “Identification of highly efficacious glucocorticoid receptor agonists with a potential for reduced clinical bone side effects” (J Med Chem, 2014).

For series [1], the system named is Mus musculus. Description: Toxicity in collagen-induced B10.RIII mouse arthritis model assessed as change in AUC at 3 mg/kg, po qd for 35 days relative to 1% methylcellulose-treated control. The format is organism-based. Further details: dose 3 mg/kg, route oral. The settings on record: in vivo, 840 h. The procedure, abridged:
(§1)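 Female B10.RIII mice were immunized at 12–15 weeks with porcine type II collagen emulsified in complete Freund's adjuvant (100 μg intradermal, tail base). Animals were enrolled at first arthritis signs, 10 per group, and dosed orally once daily for five weeks in 1% methylcellulose. Paws were scored 1–4 each (max 16), with AUC taken. Serum was collected at day 35. Femur cortical thickness was measured by microCT in non-immunized, age-matched mice given the same dosing.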

Series [2] deals with Mus musculus. The series is described as follows: Toxicity in collagen-induced B10.RIII mouse arthritis model assessed as change in body fat at 30 mg/kg, po qd for 35 days relative to 1% methylcellulose-treated control. The format is organism-based. Set-up: dose 30 mg/kg, route oral. The settings on record: in vivo, 840 h. The procedure, abridged: as §1
Series [3] has as its system Mus musculus. The series is described as follows: Toxicity in collagen-induced B10.RIII mouse arthritis model assessed as change in femur cortical thickness at 3 mg/kg, po qd for 35 days relative to 30% cremophor-treated control. The format is organism-based. Set-up: dose 3 mg/kg, route oral. To be noted: in vivo, 840 h. The procedure, abridged: (§2)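 Female B10.RIII mice were immunized with porcine type II collagen in complete Freund's adjuvant, enrolled at arthritis onset (10/group), and dosed orally once daily for five weeks in 30% cremophor vehicle. Four paws were scored 1–4 (max 16), as AUC. Serum biomarkers were taken at day 35. Femur cortical thickness was measured by microCT in non-immunized, age-matched mice dosed identically.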

Series [4] has as its system Mus musculus. Description: Toxicity in collagen-induced B10.RIII mouse arthritis model assessed as change in body fat at 3 mg/kg, po qd for 35 days relative to 30% cremophor-treated control. Further details: dose 3 mg/kg, route oral. The format is organism-based. To be noted: in vivo, 840 h. In outline: as §2
Series [5] has as its system Mus musculus. Description: Toxicity in collagen-induced B10.RIII mouse arthritis model assessed as change in free fatty acid level at 30 mg/kg, po qd for 35 days relative to 30% cremophor-treated control. To be noted: in vivo, 840 h. Further details: dose 30 mg/kg, route oral. The format is organism-based. The procedure, abridged: as §2
Series [6] has as its system Mus musculus. The series is described as follows: Toxicity in collagen-induced B10.RIII mouse arthritis model assessed as change in femur cortical thickness at 30 mg/kg, po qd for 35 days relative to 30% cremophor-treated control. Further details: dose 30 mg/kg, route oral. To be noted: in vivo, 840 h. The format is organism-based. In outline:
as §2

Series [7] deals with Mus musculus. The series is described as follows: Toxicity in collagen-induced B10.RIII mouse arthritis model assessed as change in AUC at 30 mg/kg, po qd for 35 days relative to 1% methylcellulose-treated control. The class given is organism-based. Further details: dose 30 mg/kg, route oral. To be noted: in vivo, 840 h. The procedure, abridged: as §1
Series [8] concerns Mus musculus. Description: Toxicity in collagen-induced B10.RIII mouse arthritis model assessed as change in triglyceride level at 3 mg/kg, po qd for 35 days relative to 1% methylcellulose-treated control. To be noted: in vivo, 840 h. Set-up: dose 3 mg/kg, route oral. The class given is organism-based. In outline: as §1
The test system of series [9] is Mus musculus. Description: Toxicity in collagen-induced B10.RIII mouse arthritis model assessed as change in AUC at 3 mg/kg, po qd for 35 days relative to 30% cremophor-treated control. The format is organism-based. Further details: dose 3 mg/kg, route oral. To be noted: in vivo, 840 h. In outline: as §2
Series [10] has as its system Mus musculus. Description: Toxicity in collagen-induced B10.RIII mouse arthritis model assessed as change in femur cortical thickness at 30 mg/kg, po qd for 35 days relative to 1% methylcellulose-treated control. Set-up: dose 30 mg/kg, route oral. The settings on record: in vivo, 840 h. The class given is organism-based. In outline: as §1
Series [11] relates to Mus musculus. Description: Toxicity in collagen-induced B10.RIII mouse arthritis model assessed as change in free fatty acid level at 30 mg/kg, po qd for 35 days relative to 1% methylcellulose-treated control. The format is organism-based. Set-up: dose 30 mg/kg, route oral. To be noted: in vivo, 840 h. In outline:
as §1

The test system of series [12] is Mus musculus. The series is described as follows: Toxicity in collagen-induced B10.RIII mouse arthritis model assessed as change in free fatty acid level at 3 mg/kg, po qd for 35 days relative to 30% cremophor-treated control. The class given is organism-based. To be noted: in vivo, 840 h. Further details: dose 3 mg/kg, route oral. The procedure, abridged:
as §2

The target of series [13] is T1, Glucocorticoid receptor (Homo sapiens) (UniProt P04150).
T1 sequence (whole entry): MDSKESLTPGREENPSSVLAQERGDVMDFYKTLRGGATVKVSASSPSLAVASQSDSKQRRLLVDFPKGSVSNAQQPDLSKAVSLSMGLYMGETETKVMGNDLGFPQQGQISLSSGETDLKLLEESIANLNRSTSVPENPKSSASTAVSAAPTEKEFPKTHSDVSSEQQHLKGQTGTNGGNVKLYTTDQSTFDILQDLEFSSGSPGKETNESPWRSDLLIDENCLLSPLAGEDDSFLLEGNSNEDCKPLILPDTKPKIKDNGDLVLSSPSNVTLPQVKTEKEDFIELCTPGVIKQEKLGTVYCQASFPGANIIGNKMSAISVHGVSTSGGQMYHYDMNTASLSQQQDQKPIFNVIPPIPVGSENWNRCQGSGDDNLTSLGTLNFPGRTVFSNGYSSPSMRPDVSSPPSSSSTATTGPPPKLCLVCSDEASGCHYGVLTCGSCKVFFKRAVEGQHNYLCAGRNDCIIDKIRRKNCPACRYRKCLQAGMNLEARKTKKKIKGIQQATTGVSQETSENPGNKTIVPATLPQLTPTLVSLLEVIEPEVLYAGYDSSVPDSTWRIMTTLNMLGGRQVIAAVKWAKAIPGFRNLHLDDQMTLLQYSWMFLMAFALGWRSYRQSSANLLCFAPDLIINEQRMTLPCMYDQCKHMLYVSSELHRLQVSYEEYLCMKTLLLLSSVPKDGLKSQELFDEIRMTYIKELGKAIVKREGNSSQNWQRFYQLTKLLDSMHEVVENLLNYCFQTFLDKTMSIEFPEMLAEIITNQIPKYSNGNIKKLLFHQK
Description: Agonist activity at glucocorticoid receptor in human […] cells assessed as suppression of vitamin D-induced osteocalcin production at 2 uM after 48 hrs by Gla-type osteocalcin ELISA relative to dexomethasone. The format is cell-based. In outline: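 MG-63 human osteosarcoma cells plated at 20000/well in DMEM/F-12 with 1% charcoal-filtered FBS and 10 μg/mL vitamin C. Medium refreshed next day, then vitamin D (10 nM final) added with compound (2 × 10−6 to 10−10 M), duplicates. Incubated 48 h at 37 °C; supernatant osteocalcin measured by Gla-type ELISA. Vitamin D-only wells = 100%. Max efficacy at 2 μM is relative to dexamethasone (100%).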

In series [14] the test system is Mus musculus. Description: Toxicity in collagen-induced B10.RIII mouse arthritis model assessed as change in AUC at 30 mg/kg, po qd for 35 days relative to 30% cremophor-treated control. The class given is organism-based. Further details: dose 30 mg/kg, route oral. The settings on record: in vivo, 840 h. The procedure, abridged: as §2
The subject of series [15] is Mus musculus. The series is described as follows: Toxicity in collagen-induced B10.RIII mouse arthritis model assessed as change in insulin level at 3 mg/kg, po qd for 35 days relative to 30% cremophor-treated control. The format is organism-based. Further details: dose 3 mg/kg, route oral. The settings on record: in vivo, 840 h. In outline:
as §2

Series [16] relates to Mus musculus. Description: Toxicity in collagen-induced B10.RIII mouse arthritis model assessed as change in insulin level at 30 mg/kg, po qd for 35 days relative to 1% methylcellulose-treated control. The format is organism-based. Further details: dose 30 mg/kg, route oral. To be noted: in vivo, 840 h. The procedure, abridged: as §1
Series [17] concerns Mus musculus. Description: Toxicity in collagen-induced B10.RIII mouse arthritis model assessed as change in body fat at 30 mg/kg, po qd for 35 days relative to 30% cremophor-treated control. The class given is organism-based. Set-up: dose 30 mg/kg, route oral. The settings on record: in vivo, 840 h. In outline:
as §2

Series [18] concerns Mus musculus. Description: Toxicity in collagen-induced B10.RIII mouse arthritis model assessed as change in triglyceride level at 30 mg/kg, po qd for 35 days relative to 1% methylcellulose-treated control. The format is organism-based. Set-up: dose 30 mg/kg, route oral. To be noted: in vivo, 840 h. In outline: as §1
The test system of series [19] is Mus musculus. The series is described as follows: Toxicity in collagen-induced B10.RIII mouse arthritis model assessed as change in free fatty acid level at 3 mg/kg, po qd for 35 days relative to 1% methylcellulose-treated control. The class given is organism-based. Further details: dose 3 mg/kg, route oral. To be noted: in vivo, 840 h. The procedure, abridged: as §1

Series [20] has as its system Mus musculus. The series is described as follows: Toxicity in collagen-induced B10.RIII mouse arthritis model assessed as change in insulin level at 30 mg/kg, po qd for 35 days relative to 30% cremophor-treated control. The class given is organism-based. Set-up: dose 30 mg/kg, route oral. To be noted: in vivo, 840 h. In outline:
as §2

Series [21] relates to Mus musculus. Description: Toxicity in collagen-induced B10.RIII mouse arthritis model assessed as change in body fat at 3 mg/kg, po qd for 35 days relative to 1% methylcellulose-treated control. The format is organism-based. Set-up: dose 3 mg/kg, route oral. The settings on record: in vivo, 840 h. The procedure, abridged: as §1
Series [22] relates to Mus musculus. Description: Toxicity in collagen-induced B10.RIII mouse arthritis model assessed as change in femur cortical thickness at 3 mg/kg, po qd for 35 days relative to 1% methylcellulose-treated control. The format is organism-based. Further details: dose 3 mg/kg, route oral. The settings on record: in vivo, 840 h. In outline: as §1
In series [23] the test system is Mus musculus. Description: Toxicity in collagen-induced B10.RIII mouse arthritis model assessed as change in insulin level at 3 mg/kg, po qd for 35 days relative to 1% methylcellulose-treated control. The format is organism-based. Set-up: dose 3 mg/kg, route oral. The settings on record: in vivo, 840 h. The procedure, abridged:
as §1

One may read the Emax as the greatest response seen or fitted, relative to the assay's reference. Consider `C[C@]12C=CC(=O)C=C1CC[C@@H]1[C@@H]2[C@@H](O)C[C@@]2(C)[C@H]1CC[C@]2(O)C(=O)CO` [PREDNISOLONE], for which the Activity is -43% in the series with Mus musculus [1]; 68% with Mus musculus [2]; -13% with Mus musculus [3]; 30% in the series on Mus musculus [4]; 54% in the series on Mus musculus [5]; -22% in the series on Mus musculus [6]. Besides, the Activity is listed as -78% in the series with Mus musculus [7]; 21% in the series with Mus musculus [8]; -55% in the series on Mus musculus [9]; -18% in the series with Mus musculus [10]; 44% in the series on Mus musculus [11]; 30% in the series on Mus musculus [12]. The Activity with Mus musculus [14] is -90%; in the series on Mus musculus [15], 36%; with Mus musculus [16], 103%; with Mus musculus [17], 71%; in the series on Mus musculus [18], 226%; in the series with Mus musculus [19], 39%. Further, the Activity with Mus musculus [20] is given as 703%; in the series with Mus musculus [21], 48%; in the series on Mus musculus [22], -9%; in the series with Mus musculus [23], 62%. The maximal effect (Emax) in [13] was found to be 78%.
